{"data": "Measurements of several laboratories", "ABL1 F317I phosphorylated": "Tyrosine-protein kinase ABL1, phosphorylated (ABL1, Homo sapiens, UniProt P00519, F317I)", "ABL1 T315I phosphorylated": "Tyrosine-protein kinase ABL1, phosphorylated (ABL1, Homo sapiens, UniProt P00519, T315I)", "ABL1 T315I non-phosphorylated": "Tyrosine-protein kinase ABL1, non-phosphorylated (ABL1, Homo sapiens, UniProt P00519, T315I)", "ABL1 E255K": "Tyrosine-protein kinase ABL1 (ABL1, Homo sapiens, UniProt P00519, E255K)", "ABL1 Y253F": "Tyrosine-protein kinase ABL1 (ABL1, Homo sapiens, UniProt P00519, Y253F)", "ABL1 Y253F phosphorylated": "Tyrosine-protein kinase ABL1, phosphorylated (ABL1, Homo sapiens, UniProt P00519, Y253F)", "ABL1 Q252H non-phosphorylated": "Tyrosine-protein kinase ABL1, non-phosphorylated (ABL1, Homo sapiens, UniProt P00519, Q252H)", "ABL1 non-phosphorylated": "Tyrosine-protein kinase ABL1, non-phosphorylated (ABL1, Homo sapiens, UniProt P00519)", "ABL1 phosphorylated": "Tyrosine-protein kinase ABL1, phosphorylated (ABL1, Homo sapiens, UniProt P00519)", "ABL1 M351T phosphorylated": "Tyrosine-protein kinase ABL1, phosphorylated (ABL1, Homo sapiens, UniProt P00519, M351T)", "note": "Protocols differ between the studies behind these lines."}
{"Compound": "O=C(NCCCN1CCOCC1)c1ccc(Nc2nccc(-c3cc4ccccc4s3)n2)cc1", "target": "ABL1 F317I phosphorylated", "test": "binding, competition with immobilised ligand", "conditions": "1 µM", "remaining binding": "84%"}
{"Compound": "COc1cnc(Nc2cccc(S(N)(=O)=O)c2)nc1N1CCN(c2ccccc2)C(=O)C1", "target": "ABL1 T315I phosphorylated", "test": "binding, competition with immobilised ligand", "conditions": "1 µM", "remaining binding": "77%"}
{"Compound": "CN(C)CC#Cc1ccc(OCCCc2sc(N3CCc4cccc(C(=O)Nc5nc6ccccc6s5)c4C3)nc2C(=O)O)c(F)c1", "target": "ABL1 T315I phosphorylated", "test": "cell-free assay, competition with immobilised ligand", "conditions": "1 µM", "remaining binding": "92%"}
{"Compound": "O=C(NCC1CCOCC1)c1n[nH]cc1NC(=O)c1c(F)cccc1F", "target": "ABL1 T315I non-phosphorylated", "test": "binding, competition with immobilised ligand", "conditions": "1 µM", "remaining binding": "90%"}
{"Compound": "N[C@@H]1CCN(c2nccc(-c3cnn4ncccc34)n2)C1", "target": "ABL1 E255K", "test": "binding", "conditions": "1 µM", "remaining binding": "100%"}
{"Compound": "O=C(c1ccc(Nc2ncc(Cl)c(-c3cc4ccccc4s3)n2)cc1)N1CCC(N2CCCC2)CC1", "target": "Tyrosine-protein kinase ABL1, phosphorylated (ABL1, Homo sapiens, UniProt P00519, E255K)", "test": "binding, competition with immobilised ligand", "conditions": "1 µM", "remaining binding": "13%"}
{"Compound": "C[C@@H]1CCN(c2nccc(-c3cnn4ncccc34)n2)C1", "target": "ABL1 Y253F", "test": "binding", "conditions": "1 µM", "remaining binding": "88%"}
{"Compound": "O=C(NCCCN1CCOCC1)c1ccc(Nc2ncc(Cl)c(-c3ccc(Cl)s3)n2)cc1", "target": "Tyrosine-protein kinase ABL1, non-phosphorylated (ABL1, Homo sapiens, UniProt P00519, F317L)", "test": "binding, competition with immobilised ligand", "conditions": "1 µM", "remaining binding": "71%"}
{"Compound": "COc1ccnn2ncc(-c3ccnc(N(C)C)n3)c12", "target": "ABL1 E255K", "test": "binding", "conditions": "1 µM", "remaining binding": "86%"}
{"Compound": "Nc1ncc2c(n1)-c1c([nH]c3ccc(C#CC4CC4)cc13)CCCC2", "target": "ABL1 Y253F phosphorylated", "test": "binding, competition with immobilised ligand", "conditions": "1 µM", "remaining binding": "95%"}
{"Compound": "O=C(Nc1c[nH]nc1C(=O)NC1CCNCC1)c1cc(F)cc(F)c1", "target": "Tyrosine-protein kinase ABL1, phosphorylated (ABL1, Homo sapiens, UniProt P00519, H396P)", "test": "binding, competition with immobilised ligand", "conditions": "1 µM", "remaining binding": "100%"}
{"Compound": "O=C(c1ccc(Nc2ncc(Cl)c(-c3ccc(Cl)s3)n2)cc1)N1CCC(N2CCCC2)CC1", "target": "ABL1 Q252H non-phosphorylated", "test": "binding, competition with immobilised ligand", "conditions": "1 µM", "remaining binding": "1%"}
{"Compound": "c1cnn2ncc(-c3ccnc(N4CCC45COC5)n3)c2c1", "target": "Tyrosine-protein kinase ABL1 (ABL1, Homo sapiens, UniProt P00519, H396P)", "test": "binding", "conditions": "1 µM", "remaining binding": "66%"}
{"Compound": "C[C@@H]1CN(c2cc(-c3n[nH]c4ccc(OC5(C)CC5)cc34)ncn2)C[C@H](C)O1", "target": "ABL1 Y253F phosphorylated", "test": "cell-free assay, competition with immobilised ligand", "conditions": "0.1 µM", "remaining binding": "66%"}
{"Compound": "C[C@@H](c1ccc(-n2cnc3c(N)ncnc32)cc1)N1CCc2nn(C)c(Cc3ccccc3)c2C1=O", "target": "ABL1 F317I phosphorylated", "test": "binding, competition with immobilised ligand", "conditions": "0.1 µM", "remaining binding": "62%"}
{"Compound": "COc1ncc2cc3ccccc3nc2c1C#N", "target": "ABL1 non-phosphorylated", "test": "cell-free assay, competition with immobilised ligand", "conditions": "5 µM", "remaining binding": "100%"}
{"Compound": "O=C(c1ccc(Nc2nccc(-c3cc4ccccc4s3)n2)cc1)N1CCC(N2CCCC2)CC1", "target": "ABL1 F317I phosphorylated", "test": "binding, competition with immobilised ligand", "conditions": "1 µM", "remaining binding": "99%"}
{"Compound": "CN(c1nccc(-c2cnn3ncccc23)n1)C1CC1", "target": "ABL1 Y253F", "test": "binding", "conditions": "1 µM", "remaining binding": "100%"}
{"Compound": "CCN1CCN(Cc2ccc(C(=O)Nc3ccc(C)c(Oc4ccc5c(c4)CC(=O)N5)c3)cc2C(F)(F)F)CC1", "target": "ABL1 phosphorylated", "test": "binding, competition with immobilised ligand", "conditions": "1 µM", "remaining binding": "34%"}
{"Compound": "Cc1cnc(Nc2ccc(C(=O)N3CCC(N4CCCC4)CC3)cc2)nc1-c1cc2ccccc2s1", "target": "ABL1 T315I non-phosphorylated", "test": "binding, competition with immobilised ligand", "conditions": "1 µM", "remaining binding": "0.1%"}
{"Compound": "N#CC1(c2ccccn2)CCN(Cc2cc(C(=O)N3CCCC3)c(=O)n3ccccc23)CC1", "target": "ABL1 M351T phosphorylated", "test": "cell-free assay, competition with immobilised ligand", "conditions": "1 µM", "remaining binding": "100%"}
{"Compound": "CNC(=O)[C@@H]1CC[C@@H](n2c(-c3ccc4cnccc4c3)nc3ccc(C(=O)NCc4cccc(C(N)=O)c4)cc32)C1", "target": "Tyrosine-protein kinase ABL1, phosphorylated (ABL1, Homo sapiens, UniProt P00519, F317L)", "test": "binding, competition with immobilised ligand", "conditions": "1 µM", "remaining binding": "95%"}
{"Compound": "C[C@@H]1CN(c2cc(-c3nn(C)c4ccc(OC5(C)CC5)cc34)ncn2)C[C@H](C)O1", "target": "ABL1 F317I phosphorylated", "test": "binding", "conditions": "1 µM", "remaining binding": "75%"}
{"Compound": "c1cncc(-c2cccc(Nc3nccc(NC4CCCCC4)n3)c2)c1", "target": "ABL1 M351T phosphorylated", "test": "binding, competition with immobilised ligand", "conditions": "10 µM", "remaining binding": "38%"}
{"Compound": "Cc1nc(Cc2cccc(C(F)(F)F)c2)sc1-c1ccc(C(N)=O)nc1", "target": "ABL1 Q252H non-phosphorylated", "test": "cell-free assay, competition with immobilised ligand", "conditions": "1 µM", "remaining binding": "87%"}
{"Compound": "CC1CCCN1c1nccc(-c2cnn3ncccc23)n1 (centres unmarked)", "target": "Tyrosine-protein kinase ABL1 (ABL1, Homo sapiens, UniProt P00519, M351T)", "test": "binding", "conditions": "1 µM", "remaining binding": "98%"}
{"Compound": "COc1cccc(CNC(=O)c2nc3scc(COCc4ccc(C(=O)O)cc4)c3c(=O)[nH]2)c1", "target": "ABL1 Y253F phosphorylated", "test": "cell-free assay, competition with immobilised ligand", "conditions": "1 µM", "remaining binding": "84.6%"}
{"Compound": "CN(C)c1nccc(-c2cnn3ncccc23)n1", "target": "ABL1 non-phosphorylated", "test": "binding, competition with immobilised ligand", "conditions": "1 µM", "remaining binding": "98%"}
{"Compound": "CC(=O)C1=C(C)N(c2cccc(C(F)(F)F)c2)C(=O)N[C@@H]1c1ccc(C#N)nc1", "target": "ABL1 T315I phosphorylated", "test": "cell-free assay, competition with immobilised ligand", "conditions": "1 µM", "remaining binding": "96.9%"}
{"Compound": "COc1cnc(Nc2cccc(S(N)(=O)=O)c2)nc1N1CCN(c2ccccc2)CC1", "target": "ABL1 phosphorylated", "test": "binding, competition with immobilised ligand", "conditions": "1 µM", "remaining binding": "79%"}
{"Compound": "CCCOc1ccc([C@@H]2[C@@H](C(=O)O)[C@H](c3ccc4c(c3)OCO4)CN2CC(=O)Nc2c(CC)cccc2CC)cc1", "target": "ABL1 T315I non-phosphorylated", "test": "cell-free assay, competition with immobilised ligand", "conditions": "1 µM", "remaining binding": "83%"}
{"Compound": "C=CC(=O)N1CCC(C(=O)NCC(=O)N2CCN(c3nc(-c4cnc(N)nc4C(F)F)nc(N4CCOCC4)n3)CC2)CC1", "target": "ABL1 Y253F phosphorylated", "test": "binding, competition with immobilised ligand", "conditions": "1 µM", "remaining binding": "90%"}
